ChEMBL document CHEMBL1130341, “Novel indole-2-carboxamide and cycloalkeno[1,2-b]indole derivatives. Structure-activity relationships for high inhibition of human LDL peroxidation” (J Med Chem, 1997)

Tests used:
[1] = Tested for inhibition of copper induced lipid peroxidation in human low density lipoproteins (LDL); assay type: functional
How it was run: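 LDL isolated by ultracentrifugation from pooled plasma of healthy normolipidemic human donors. Oxidation driven by copper for 3 h at 24 °C. Compounds in DMSO added just before oxidation, at 10 concentrations from 10^-7 to 10^-3 M, in duplicate. TBARS measured by the Yagi method. IC50 by linear regression; also given as an activity ratio versus probucol.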

[2] = Activity ratio versus Probucol in lipid peroxidation; assay type: functional
How it was run: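 LDL isolated by ultracentrifugation from pooled plasma of healthy normolipidemic human donors. Compounds were added in DMSO just before copper-induced oxidation (3 h, 24 °C). Ten concentrations from 10^-7 to 10^-3 M were tested in duplicate. Read-out was TBARS inhibition (Yagi method), and IC50 came from linear regression. Activity was expressed as a ratio versus probucol to correct for LDL batch variation.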

Rattus norvegicus = species: Rattus norvegicus; assay: Inhibitory concentration against KCL-induced rat thoracic contraction; assay type: functional
How it was run: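 Isolated rat aorta contracted with hyperpotassic solution (KCl 60 mM). Inhibition of contraction measured at eight concentrations, 10^-8 to 3 × 10^-5 M, each in duplicate, on two separate preparations. IC50 obtained from the concentration-response curve by linear regression. Flunarizine as reference.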

Bos taurus = species: Bos taurus; assay: Inhibitory concentration against protection of bovine endothelial cells against cytotoxicity of oxidised LDL; assay type: functional; details: Endothelial cell
How it was run: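 Cells kept 48 h in the presence of oxidized LDL, washed twice with PBS. Viability read by MTT (250 µg mL^-1 in phenol red-free RPMI, 2 h, 37 °C), solubilized in DMSO, OD 540 nm, expressed as % of cells grown without oxidized LDL. Six concentrations, five assays each; IC50 by linear regression.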

Endothelial cell = assay: Inhibitory concentration against 15-lipoxygenase, by inhibiting 15-HETE production by human umbilical vein endothelial cells (HUVEC) stimulated by calcium ionophore A 23187 at concentration of 10e-5 M.; assay type: cell-based
How it was run: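 HUVEC (isolated) preincubated 15 min at 37 °C with compound at 10^-5 M in DMSO, in triplicate; stimulated with calcium ionophore A 23187 (5 × 10^-6 M in DMSO).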

IC50 [1] [µM] | IC50 (Rattus norvegicus) [µM] | Compound | Ratio [2] | IC50 (Bos taurus) [µM] | inhibition (Endothelial cell) [%]
0.9 | – | Cn1c(C(=O)Nc2ccccc2)cc2cc(O)ccc21 | 0.3 | – | –
1 | – | CCCCN(C(=O)c1cc2cc(O)ccc2n1C)c1ccccc1 | 3 | – | –
0.9 | – | COc1ccc2[nH]c(C(=O)Nc3ccccc3)cc2c1 | 2.2 | – | –
< 0.1 | – | CN(C(=O)c1cc2cc(O)ccc2n1C)c1cccc(Cl)c1 | > 20 | – | –
90 | – | COc1ccc2c(c1)cc(C(=O)N(C)c1ccccc1)n2C | 0.02 | – | –
1 | – | COc1ccc2[nH]c3c(c2c1)CCCC3 | 3 | – | –
1 | – | Cn1c(C(=O)Nc2cccc(Cl)c2)cc2cc(O)ccc21 | 0.8 | – | –
> 1000 | – | COc1ccc2[nH]c(C(=O)N(C)c3ccccc3)cc2c1 | < 0.001 | – | –
0.6 | – | Cn1c2c(c3cc(O)ccc31)CCCC2 | 3 | – | –
5 | – | COc1ccc(CN2CCN(C(=O)c3cc4cc(O)ccc4[nH]3)CC2)c(OC)c1OC | 1 | – | –
10 | – | CCCCCCCCN(C(=O)c1cc2cc(O)ccc2[nH]1)c1ccccc1 | 0.3 | – | –
0.2 | – | CCCCCCN(C(=O)c1cc2cc(O)ccc2n1C)c1ccccc1 | 5 | – | –
0.6 | 1.5 | Cn1c(C(=O)N2CCN(C(c3ccc(F)cc3)c3ccc(F)cc3)CC2)cc2cc(O)ccc21 | 5 | 0.14 | –
200 | – | COc1cccc(N(C)C(=O)c2cc3cc(OC)ccc3n2C)c1 | 0.01 | – | –
1 | – | CN(C(=O)c1cc2cc(O)ccc2[nH]1)c1ccccc1 | 1 | – | –
1 | – | O=C(Nc1ccccc1)c1cc2cc(O)ccc2[nH]1 | 3 | – | –
0.5 | – | Oc1ccc2[nH]c3c(c2c1)CCCCCC3 | 2 | – | –
20 | – | CCSc1ccc2c(c1)c1c(n2C)CCCC1 | 0.1 | – | –
0.1 | – | Cn1c2c(c3cc(O)ccc31)CCCCC2 | – | – | 62
1 | – | CN(C(=O)c1cc2cc(O)ccc2n1C)c1cccc(C(F)(F)F)c1 | 0.5 | – | –
0.1 | – | CCCCCCN(C(=O)c1cc2cc(O)ccc2[nH]1)c1ccccc1 | 10 | – | –
0.2 | – | CN(C(=O)c1cc2cc(O)ccc2n1C)c1ccccc1 | 10 | – | –
0.1 | – | Cn1c2c(c3cc(O)ccc31)CCCCCC2 | 10 | – | –
5 | – | CC(C)(Sc1cc(C(C)(C)C)c(O)c(C(C)(C)C)c1)Sc1cc(C(C)(C)C)c(O)c(C(C)(C)C)c1 [PROBUCOL] | – | – | –
100 | – | CCCCCCCCN(C(=O)c1cc2cc(SCC)ccc2[nH]1)c1ccccc1 | 0.03 | – | –
0.8 | – | COc1cc(NC(=O)c2cc3cc(O)ccc3[nH]2)cc(OC)c1OC | 3.8 | – | –
0.8 | – | CN(C(=O)c1cc2cc(O)ccc2n1C)c1cccc(Br)c1 | 2.5 | – | –
